Measured values: PMC8245906 (Acta Pharmaceutica Sinica. B, 2021)
Like-named read-outs stand apart in the source and are kept apart here.

Columns and labels:
[1] = Microsomal stability in human liver microsomes; format: in vitro ADME; settings: for microsomal CLint at 1 μmol/L: human, liver microsomes, pH 7.4
Method in brief: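 Human liver microsomes (0.5 mg/mL protein) in 0.1 mol/L potassium phosphate, pH 7.4, 37 °C, with 1 mmol/L NADPH and 1 mmol/L MgCl₂, or without NADPH. Test compound at 1 µmol/L final. For CYP3A inhibition, cobicistat was pre-incubated 5 min before the compound. Sampled at 0–60 min and quenched with acidified acetonitrile. LC/MS/MS gave t1/2 and CLint; at least duplicate.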

[2] = Microsomal stability in CD-1 mice liver microsomes; format: in vitro ADME; settings: for microsomal CLint at 1 μmol/L: CD-1, mouse, liver microsomes, pH 7.4
Method in brief: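 Mouse liver microsomes (0.5 mg/mL protein, final) in 0.1 mol/L potassium phosphate, pH 7.4, 37 °C, with 1 mmol/L NADPH and 1 mmol/L MgCl₂. Started by adding test compound (1 µmol/L final). A no-NADPH control was run in parallel. Sampled at 0, 5, 15, 30 and 60 min and quenched in acidified acetonitrile. LC/MS/MS gave t1/2 and CLint. At least duplicate independent assays.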

[3] = Plasma stability in human plasma; format: in vitro ADME; settings: 1 μmol/L, 80% plasma, 37 °C
Method in brief: (§1)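 Test compound (1 µmol/L final) incubated in duplicate in pooled plasma diluted to 80% in 0.1 mol/L potassium phosphate, pH 7.4, at 37 °C. Aliquots taken at 0, 1, 3, 6 and 24 h, quenched with acetonitrile containing 0.1% formic acid, and centrifuged. Supernatant analysed by LC/MS/MS to derive plasma t1/2.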

[4] = test system: major CYP enzymes including 1A1, 1A2, 2B6, 2C8, 2C9, 2C19, 2D6, 3A4, or 3A5; settings: cited from earlier work
SARS-CoV-2 [5] = settings: Vero E6 cells, cited from earlier work
SARS-CoV-2 [6] = settings: Calu-3 2B4 cells, cited from earlier work
[7] = Tissue distribution of GS-441524 and GS-443902 in CD-1 mice after oral dosing; format: in vivo; settings: 20 mg/kg oral dose
[8] = Pharmacokinetics and oral bioavailability of GS-441524 in CD-1 mice; format: in vivo
[9] = Plasma stability in CD-1 mouse plasma; format: in vitro ADME, CD-1 mice
Method in brief: as §1

SARS-CoV-2 [10] = settings: read-out: EC50 against SARS-CoV-2; A549-hACE2 cells; cited from earlier work
P-glycoprotein (P-gp) = settings: cited from earlier work
[11] = human, after iv infusion of RDV, phase I; cited from earlier work
CYP 2C8, 2D6 and 3A4 = settings: cited from earlier work
[12] = read-out: EC50 against SARS-CoV-2
[13] = read-out: EC90 against SARS-CoV-2
[14] = male, CD-1, mouse, plasma, iv, 5 mg/kg
[15] = male, CD-1, mouse, plasma, po, 10 mg/kg

Compound: N#C[C@@]1(c2ccc3c(N)ncnn23)O[C@H](CO)[C@@H](O)[C@H]1O [GS-441524]
- microsomal CLint at 1 μmol/L [1]: 1.9 ± 0.1 µL/min/mg
- Remaining percentage at 60 min in HLMs ([1]; with NADPH, 60 min): over 91%
- microsomal CLint at 1 μmol/L [2]: 1.7 ± 0.4 µL/min/mg
- Remaining percentage at 60 min in MLMs ([2]; with NADPH, 60 min): over 91%
- Plasma stability t1/2 Human [3]: >24 h
- Substrate of major CYP enzymes [4]: not a substrate
- EC50 (SARS-CoV-2 [5]; [12]): 0.47 µM
- EC90 (SARS-CoV-2 [5]; [13]): 0.71 µM
- EC50 (SARS-CoV-2 [6]; [12]): 0.62 µM
- EC90 (SARS-CoV-2 [6]; [13]): 1.34 µM
- Concentration in lung within the first 4 h ([7]; lung): ≥ 2.2 µM
- Concentration in plasma within the first 4 h ([7]; plasma): ≥ 2.2 µM
- MRT [8, 14]: 1.7 h
- Tmax [8, 14]: 0.083 h
- Vd [8, 14]: 4.2 L/kg
- clearance [8, 14]: 20 mL/min/kg
- half-life [8, 14]: 2.5 h
- AUC ([8]; male, CD-1, mouse, plasma, iv, 5 mg/kg, AUC0‒t, iv 5 mg/kg, CD-1 mice): 14.8 µM·h
- AUC ([8]; male, CD-1, mouse, plasma, iv, 5 mg/kg, AUC0‒∞, iv 5 mg/kg, CD-1 mice): 14.8 µM·h
- Cmax ([8]; male, CD-1, mouse, plasma, iv, 5 mg/kg, Cmax, iv 5 mg/kg, CD-1 mice): 11.6 µM
- MRT [8, 15]: 4.2 h
- Tmax [8, 15]: 1 h
- half-life [8, 15]: 2.9 h
- AUC ([8]; male, CD-1, mouse, plasma, po, 10 mg/kg, AUC0‒t, po 10 mg/kg, CD-1 mice): 16.8 µM·h
- AUC ([8]; male, CD-1, mouse, plasma, po, 10 mg/kg, AUC0‒∞, po 10 mg/kg, CD-1 mice): 16.8 µM·h
- CL (clearance) ([8]; po 10 mg/kg, CD-1 mice): 33.3 mL/min/kg
- V (volume of distribution) ([8]; po 10 mg/kg, CD-1 mice): 8.4 L/kg
- Plasma level from 0.25 to 2 h ([8]; po 10 mg/kg, CD-1 mice, 0.25 to 2 h): > 2 µM
- Cmax ([8]; po 10 mg/kg, CD-1 mice, plasma, 10 mg/kg): 3.28 µM
- Plasma stability t1/2 Mouse ([9]; 1 μmol/L, 80% CD-1 mouse plasma, 37 °C): >24 h
- EC50 (SARS-CoV-2 [10]): 0.87 µM

Compound: CCC(CC)COC(=O)[C@H](C)N[P@](=O)(OC[C@H]1O[C@@](C#N)(c2ccc3c(N)ncnn23)[C@H](O)[C@@H]1O)Oc1ccccc1 [RDV, Remdesivir]
- Remaining percentage of intact RDV at 60 min with NADPH/Cobi ([1]; HLMs, with NADPH/Cobi, 60 min): 38.5%
- Remaining percentage of intact RDV at 60 min without NADPH ([1]; HLMs, without NADPH, 60 min): 26.1%
- microsomal CLint at 1 μmol/L [1]: 1260 ± 68.6 µL/min/mg
- microsomal CLint at 1 μmol/L [2]: 1680 ± 130 µL/min/mg
- Microsomal stability MLMs t1/2 ([2]; with cofactor NADPH, 1 μmol/L compound, 0.5 mg/mL microsomal protein): 48 ± 6 s
- Substrate of P-glycoprotein (P-gp) (P-glycoprotein (P-gp)): substrate
- Plasma half-life (t1/2) [11]: about 1 h
- half-life at 1 μmol/L ([9]; CD-1, mouse, plasma (80% in buffer), pH 7.4): < 1 min
- Stability in CD-1 mouse plasma (in words) ([9]; wild-type CD-1 mouse plasma): undetectable within seconds
- Substrate for CYP 2C8, 2D6 and 3A4 (CYP 2C8, 2D6 and 3A4): substrate
